Screening data: PubChem, several laboratories
NR2E3 ag-1 = NR2E3 (human) agonism; Q9Y5X4; GST-NR2E3/biotin-RetCOR TR-FRET, 1536-well; inhibition of corepressor binding, % at 4.78 µM; 320,000 tested, 0.12% active; AID 2300;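 active means percent inhibition above the cutoff of mean plus 3 SD of all tested compounds, set per screening campaign, cut at about 20% in these data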;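 further: 0% = DMSO wells and 100% = biotin wells as full block of FRET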
Target sequence (Q9Y5X4 whole entry, looked up): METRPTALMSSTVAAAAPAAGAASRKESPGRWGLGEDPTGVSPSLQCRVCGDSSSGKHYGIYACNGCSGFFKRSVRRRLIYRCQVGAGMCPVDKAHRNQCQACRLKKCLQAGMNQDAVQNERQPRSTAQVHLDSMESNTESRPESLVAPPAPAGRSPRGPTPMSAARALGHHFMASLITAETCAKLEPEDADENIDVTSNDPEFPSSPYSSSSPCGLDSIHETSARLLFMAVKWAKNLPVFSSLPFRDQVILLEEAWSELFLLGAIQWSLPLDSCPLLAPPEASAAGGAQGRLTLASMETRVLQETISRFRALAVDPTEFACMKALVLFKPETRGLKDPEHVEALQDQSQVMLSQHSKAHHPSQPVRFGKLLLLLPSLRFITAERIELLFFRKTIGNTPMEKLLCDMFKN
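System: GST-tagged NR2E3 plus biotinylated RetCOR corepressor; Buffer or medium: pH 7.5 Tris-based buffer; Probe or stimulus: RetCOR corepressor, biotinylated, 7 nM; Doses: compound at 4.8 µM, single dose; Schedule: 5 h incubation at 4 °C; Technique: time-resolved FRET; Evaluation: percent inhibition of TR-FRET ratio; Replication: one well per compound, singlicate testing.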
PG9 Ab binder = small molecules binding HIV-1 gp120 antibody PG9. TR-FRET gp120-PG9 antibody binding. inhibition, % at 6.7 µM. 360,000 tested, 0.43% active. AID 624416; in the data active means inhibition above about 8.5%
NR2E3 ag-2 = activates human NR2E3 receptor. 360,000 tested, 0.35% active. Q9Y5X4. CHO-S Gal4-NCOR/VP16-NR2E3 two-hybrid, luciferase. AID 602229. inhibition of corepressor binding, % at 3.98 µM;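 active means inhibition above the mean of all tested compounds plus 3 SD, cut at about 70% in these data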;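 further: 0% = DMSO with NR2E3 transfected cells and 100% = cells lacking NR2E3 construct; higher means lower luciferase signal from less NR2E3 corepressor binding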
NR1D1 modulator = Rev-erb alpha (human) modulation; Rev-erbα–FITC-DNA binding, fluorescence polarization, 90 min; activity, % at 10 µM; 370,000 tested, 0.79% active; AID 1259318;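 active means activity above about 14%, limit read from the data; passing the limit was not always enough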;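 further: 0% = DMSO wells with 35 nM protein and 100% = DMSO wells with 750 nM protein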
NR1D1 mod conf = confirmation of modulators of human Rev-erb alpha DNA binding; shares compounds with NR1D1 modulator; activation, % at 25 µM; Rev-erb alpha FITC-DNA binding, fluorescence polarization, 90 min; 3,000 tested, 61% active;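 active means activation at or above a set limit, or at least 3 SD above the negative control mean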;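 further: 0% = 35 nM protein with DMSO and 100% = 750 nM protein high control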
RORg DNA counter = affects RORgamma DNA binding in a Rev-erb alpha counter-screen | shares compounds with NR1D1 modulator | purified RORgamma protein-FITC-DNA binding, fluorescence polarization | IC50, µM | 910 tested, 8% active | AID 1259320;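 active means Compounds whose fitted half-maximal concentration for disrupting protein-DNA binding is below 10 micromolar; the record names Rev-erb in its text, so the target is in doubt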
* = called active by the depositor; i = inactive; x = no result shown. In the library only some 1.4% were active in any assay of this set; here they are far more common.

SMILES | NR2E3 ag-1 | PG9 Ab binder | NR2E3 ag-2 | NR1D1 modulator | NR1D1 mod conf | others
CCCn1c(-c2cccs2)nc2c1c(=O)[nH]c(=O)n2Cc1ccccc1 | -5 | 1 | -15 | 23* | 2
NS(=O)(=O)c1ccc(NS(=O)(=O)c2ccc(NC(=O)c3ccc(-c4ccccc4)cc3)cc2)cc1 | 2 | 1 | -5 | -6 | x
CCN(CC)c1ccc(-c2nn3c(-c4ccccc4Cl)nnc3s2)cc1 | x | x | x | 5 | x
O=C(Nc1ccc(Cl)c(Cl)c1)C1CCN(c2ncccn2)CC1 | x | x | x | -2 | x
CCOC(=O)[C@@]12CCCC3=C1N(CCC3)C(=O)[C@H]2CC(=O)NCCCCc1ccccc1 | x | x | x | 1 | x
COc1cc(C(=O)OCc2cc3ccccc3[nH]c2=O)cc(OC)c1OC | -1 | -1 | -6 | 45* | 30*
Cc1cc([N+](=O)[O-])ccc1NC(=O)c1sc2ncn(CC(=O)N3CCOCC3)c(=O)c2c1C | 0 | 1 | -10 | 0 | x
CCN(CC)c1ccc(/C=C2\C(=N)N3N=C(CC(=O)N4CCOCC4)SC3=NC2=O)cc1 | 1 | -3 | -26 | 37* | 22*
Cc1ccccc1NC(=O)c1c(C)nc(SCC(=O)OCc2ccccc2)c(C#N)c1-c1ccc(F)cc1 | -3 | -1 | 4 | 6 | x
Fc1cccc(-c2nnn3c2nc(Cl)c2ccccc23)c1 | x | 1 | -69 | 90* | 19*
CCOC(=O)CC[C@@]1(C(=O)OCC)C[C@@H](CC(=O)NCCc2ccccc2OC)C(=O)N2CCCC=C21 | x | x | x | 3 | x
COc1ccc(S[C@]2(C(=O)N3CCOCC3)CC(=O)N(C(=O)Nc3ccc(C)c(Cl)c3)[C@@H]2c2ccc(OC)cc2)cc1 | x | x | x | 2 | x
CCNc1ccc2noc3c2c1C(=O)c1ccccc1-3 | -23 | 2 | -45 | 49* | 57* | RORg DNA counter=>40
O=C(O)CCCC(=O)Nc1ccc(Oc2ncnc3cc(Cl)ccc23)nc1 | 2 | 0 | -1 | -3 | x
Cc1cc(N2C(=O)C(O)=C(C(=O)c3ccco3)C2c2ccc(O)cc2)no1 (stereo not drawn) | 10 | 3 | -34 | 7 | x
Cc1cc(NC(=O)C2(C)CCN2C(C)C)c2ccccc2n1 (stereo not drawn) | x | -1 | 27 | -4 | x
COc1ccc(Sc2nc3ccccc3n3c(C(F)(F)F)nnc23)cc1 | 2 | -5 | -8 | 56* | 34* | RORg DNA counter=>40
CCc1ccc(S(=O)(=O)/N=C2\C=C(Nc3cccc(C(=O)O)c3)C(=O)c3ccccc32)cc1 | 4 | -9 | 32 | -4 | x
Nc1ccn([C@@H]2O[C@H](CO)[C@@H](O)[C@@H]2O)c(=O)n1 | -2 | -1 | -23 | 1 | x
CCOC(=O)[C@@]12CCCC=C1N(CCc1ccc(Cl)cc1)C(=O)[C@H]2CC(=O)NCc1ccc(C)o1 | x | x | x | 2 | x
O=c1c2ccccc2n2c(-c3ccc(F)cc3)nnc2n1Cc1ccccc1 | 3 | -1 | -5 | 24* | 35* | RORg DNA counter=>40
C[C@@H]1CC2C3CCC4=CC(=O)C=C[C@]4(C)[C@@]3(F)[C@@H](O)C[C@]2(C)[C@@]1(O)C(=O)CO (stereo partly drawn) | x | x | x | -5 | x
CC(C)(C)C1CCc2c(sc(NC(=O)c3cccs3)c2C(N)=O)C1 (stereo not drawn) | 3 | -1 | 13 | 6 | x
O=C1c2cccc3cccc(c23)C(=O)N1OS(=O)(=O)c1ccc(Cl)cc1 | 1 | -1 | -5 | 22* | 13
CCOc1ccccc1NC(=O)c1nnn(CC(=O)Nc2cc(C)cc(C)c2)c1N | 6 | -1 | -5 | 21* | 32* | RORg DNA counter=>40
SMILES | NR2E3 ag-1 | PG9 Ab binder | NR2E3 ag-2 | NR1D1 modulator | NR1D1 mod conf | others
O=C(CSc1nnc(COc2ccccc2)n1Cc1ccco1)Nc1ccc2c(c1)OCO2 | x | x | x | -6 | x
O=C(CSc1nnc(-c2ccncc2)n1-c1ccc(Cl)cc1)c1ccc(Cl)c(Cl)c1 | x | x | x | 31* | 31* | RORg DNA counter=>40
COC(=O)C1CCCCN1C(=O)c1cc(COc2cccc3cccnc23)on1 (stereo not drawn) | 0 | -2 | -11 | -1 | x
CCOc1ccc(C2C(C(=O)c3ccco3)=C(O)C(=O)N2Cc2cccnc2)cc1OC (stereo not drawn) | 3 | 1 | -25 | -1 | x
O=C(c1cc2cc(Cl)ccc2[nH]1)N1CCc2ccccc2C1 | -5 | 1 | -1 | 60* | 6
Cc1ccc2nc(SCC(=O)N3c4ccccc4CC3C)c(C)cc2c1 (stereo not drawn) | 2 | 0 | -19 | 28* | 8
NS(=O)(=O)c1ccc(CCNC(=O)c2ccc3c(c2)N(Cc2ccccc2)CCS3)cc1 | 2 | 4 | -8 | 39* | 13
Cn1c(SCC(=O)NCCc2ccccc2)ncc(C(=O)Nc2ccccc2)c1=O | 1 | 5 | -9 | 30* | 20*
CCN(CC)c1ccc2cc(-c3nnc(-c4ccncc4)o3)c(=O)oc2c1 | x | -5 | -19 | 59* | 30*
C/C=C/C=C/C(=O)N1C[C@H](C)N(C)C[C@H]1C | x | x | x | -5 | x
CC(C)C(=O)Nc1cccc(-c2nc3ccccc3o2)c1 | 1 | 0 | -108 | 21* | 19*
Oc1ccc(N=Nc2ccc(Br)cc2)c(O)c1 | 0 | -2 | -143 | 8 | x
O=C(C[C@@H]1C[C@@H]2c3cc(NC(=O)c4ccc5c(c4)OCO5)ccc3O[C@@H]2[C@@H](CO)O1)NCc1cccnc1 | x | -4 | x | 2 | x
CCCc1nc2sc3c(=O)n(N)cnc3c2c2c1CCCC2 | 4 | -3 | 2 | 37* | 15
COc1ccc(Nc2nc(C)nc3c2nnn3Cc2ccccc2Cl)c(OC)c1 | 0 | -1 | -12 | 21* | 9
O=S(=O)(Cc1cc(NCc2ccccc2)nc(-c2ccncc2)n1)c1ccccc1 | 1 | -1 | -17 | 17* | 44* | RORg DNA counter=>40
OCC[n+]1ccc(/C=C/c2c[nH]c3ccccc23)cc1 | -5 | -16 | -26 | 161* | 144* | RORg DNA counter=i
COc1cc(NC(=O)CCc2nnc3ccc(N4CCN(c5cccc(OC)c5)CC4)nn23)cc(OC)c1 | 1 | 0 | -4 | 29* | 12
COc1cccc(-n2nnnc2SCC(=O)Nc2ccccc2OC)c1 | 1 | 0 | 15 | -5 | x
COC1=C[C@H](C(=O)NC2CCN(Cc3ccccc3)CC2)[C@@]2(C)Cc3ccccc3[C@H]2CC1=O | x | x | x | -2 | x
O=C(Nc1ccc(Oc2ncnc3cc(Cl)ccc23)nc1)c1cccs1 | 1 | 0 | -8 | 55* | 27*
CCOc1ccc(/C(O)=C2/C(=O)C(=O)N(CCCn3ccnc3)C2c2cccs2)cc1Cl (stereo not drawn) | 7 | 8 | -87 | 48* | 47*
O=C(NCc1ccccc1)OCCN1C(=O)CCC12CCC(c1ccccc1)CC2 (stereo not drawn) | x | x | x | -4 | x
C=CCN1C(=O)[C@@H](CC(=O)N2CCCC2)[C@]2(C(=O)OC)CCCCC=C12 | x | x | x | 5 | x
Cc1ccc2c(n1)sc1c(-c3ccccc3)c(C#N)c(N)nc12 | 3 | 1 | -7 | 49* | 38* | RORg DNA counter=>40
